Assay results reported in ChEMBL document CHEMBL4011643, “Triaryl Benzimidazoles as a New Class of Antibacterial Agents against Resistant Pathogenic Microorganisms” (J Med Chem, 2017).
≈ marks a conversion by molar mass, not a printed value.

Experiments:
[1] = system: Enterococcus faecalis; experiment: Antibacterial activity against vancomycin-resistant Enterococcus faecalis NCTC 12201 after 20 hrs by broth microdilution method; assay type: functional; settings: NCTC 12201, 20 h
Method in brief: (§1)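 Broth microdilution in Tryptic Soy Broth; growth read as OD600 after 20 h. MIC taken as the lowest drug concentration giving OD600 below 0.1. Run in triplicate.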

[2] = system: Acinetobacter baumannii; experiment: Ratio of MIC for Acinetobacter baumannii ATCC 17978 in absence of Pa-beta-N to MIC for Acinetobacter baumannii ATCC 17978 in presence of Pa-beta-N; assay type: functional
Method in brief: (§2)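 Both MICs were by TSB broth microdilution, with an OD600 <0.1 cutoff at 20 h.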

[3] = system: Klebsiella pneumoniae; experiment: Antibacterial activity against Klebsiella pneumoniae NCTC 13368 after 20 hrs by broth microdilution method; assay type: functional; settings: NCTC 13368, 20 h
Method in brief: (§3)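 Broth microdilution in Tryptic Soy Broth, done in triplicate. Growth was read as OD600 after 20 h. MIC is the lowest drug concentration giving OD600 below 0.1.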

[4] = system: Acinetobacter baumannii; experiment: Antibacterial activity against Acinetobacter baumannii ATCC 17978 after 20 hrs in the presence of PMBN by broth microdilution method; assay type: functional; settings: ATCC 17978, 20 h; method in brief: as §3
[5] = system: Acinetobacter baumannii; experiment: Ratio of MIC for Acinetobacter baumannii AYE in absence of PMBN to MIC for Acinetobacter baumannii AYE in presence of PMBN; assay type: functional
Method in brief: (§4)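 Fold change: MIC without divided by MIC with 30 μg/mL PMBN. Both MICs were by TSB broth microdilution, with an OD600 <0.1 cutoff at 20 h.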

[6] = system: Staphylococcus aureus; experiment: Antibacterial activity against methicillin-resistant Staphylococcus aureus EMRSA-15 after 20 hrs by broth microdilution method; assay type: functional; settings: EMRSA-15, 20 h; method in brief: as §1
[7] = system: Enterococcus faecalis; experiment: Bactericidal activity against vancomycin-resistant Enterococcus faecalis NCTC 12201 assessed as time required to kill bacteria by >6 log10CFU/ml at 4 times MIC by Miles Misra dilution method; assay type: functional
Method in brief: (§5)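 Flasks of TSB inoculated at ~10^6 cfu/mL, compound added at 4 × MIC, shaken at 200 rpm and 37 °C. Samples taken at 1, 2, 4, 6 and 24 h and plated by Miles Misra dilution for CFU/mL. Bactericidal means a loss of >3 log CFU/mL. Three independent repeats, error bars SD.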

[8] = Stabilization of FAM/TAMRA-labeled AT-rich DNA duplex (unknown origin) assessed as change in melting temperature at 5 uM by FRET-based assay
Method in brief: (§6)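 FRET melting of a FAM/TAMRA-labelled AT-rich oligonucleotide, 400 nM working solution in 50 mM potassium, 50 mM cacodylate, pH 7.4. DNA was annealed at 85 °C for 6 min, then held at 25 °C for 5 h, and mixed 1:1 with sample. Fluorescence was read every 0.5 °C from 30 to 100 °C, with a 30 s hold per step. ΔTm is measured against the blank, in triplicate.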

[9] = system: Pseudomonas aeruginosa; experiment: Antibacterial activity against Pseudomonas aeruginosa PAO1 after 20 hrs in the presence of Pa-beta-N and magnesium ions by broth microdilution method; assay type: functional; settings: PAO1, 20 h; method in brief: as §3
[10] = system: Pseudomonas aeruginosa; experiment: Ratio of MIC for Pseudomonas aeruginosa PAO1 in absence of PMBN to MIC for Pseudomonas aeruginosa PAO1 in presence of PMBN; assay type: functional; method in brief: as §4
[11] = system: Klebsiella pneumoniae; experiment: Antibacterial activity against Klebsiella pneumoniae M6 after 20 hrs in the presence of Pa-beta-N and magnesium ions by broth microdilution method; assay type: functional; settings: M6, 20 h; method in brief: as §3
[12] = system: Enterococcus faecalis; experiment: Antibacterial activity against vancomycin-sensitive Enterococcus faecalis NCTC 775 after 20 hrs by broth microdilution method; assay type: functional; settings: NCTC 775, 20 h; method in brief: as §3
[13] = system: Pseudomonas aeruginosa; experiment: Antibacterial activity against Pseudomonas aeruginosa NCTC 13437 after 20 hrs by broth microdilution method; assay type: functional; settings: NCTC 13437, 20 h; method in brief: as §3
[14] = system: Acinetobacter baumannii; experiment: Ratio of MIC for Acinetobacter baumannii AYE in absence of Pa-beta-N to MIC for Acinetobacter baumannii AYE in presence of Pa-beta-N; assay type: functional; method in brief: as §2
[15] = system: Staphylococcus aureus; experiment: Inhibition of Staphylococcus aureus DNA gyrase assessed as reduction in pNO1 supercoiling at 0.5 ug/mL by fluorescent dye-based assay
Method in brief: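 Supercoiling plate assay run per the kit instructions. S. aureus gyrase was incubated with compound and plasmid pNO1. Negatively supercoiled plasmid was captured by a triplex-forming oligonucleotide, stained with a fluorescent dye and read by fluorescence (excitation 485 nm). Percent inhibition was reported.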

[16] = system: Pseudomonas aeruginosa; experiment: Antibacterial activity against Pseudomonas aeruginosa PAO1 after 20 hrs by broth microdilution method; assay type: functional; settings: PAO1, 20 h; method in brief: as §3
[17] = system: Pseudomonas aeruginosa; experiment: Antibacterial activity against Pseudomonas aeruginosa NCTC 13437 after 20 hrs in the presence of Pa-beta-N and magnesium ions by broth microdilution method; assay type: functional; settings: NCTC 13437, 20 h; method in brief: as §3
[18] = system: Enterococcus faecium; experiment: Antibacterial activity against vancomycin-resistant Enterococcus faecium NCTC 12204 after 20 hrs by broth microdilution method; assay type: functional; settings: NCTC 12204, 20 h; method in brief: as §1
[19] = system: Acinetobacter baumannii; experiment: Antibacterial activity against Acinetobacter baumannii AYE after 20 hrs in the presence of Pa-beta-N and magnesium ions by broth microdilution method; assay type: functional; method in brief: as §3
[20] = system: Klebsiella pneumoniae; experiment: Antibacterial activity against Klebsiella pneumoniae NCTC 13368 after 20 hrs in the presence of PMBN by broth microdilution method; assay type: functional; settings: NCTC 13368, 20 h; method in brief: as §3
[21] = system: Pseudomonas aeruginosa; experiment: Ratio of MIC for Pseudomonas aeruginosa NCTC 13437 in absence of Pa-beta-N to MIC for Pseudomonas aeruginosa NCTC 13437 in presence of Pa-beta-N; assay type: functional; method in brief: as §2
[22] = system: Pseudomonas aeruginosa; experiment: Antibacterial activity against Pseudomonas aeruginosa PAO1 after 20 hrs in the presence of PMBN by broth microdilution method; assay type: functional; settings: PAO1, 20 h; method in brief: as §3
[23] = system: Acinetobacter baumannii; experiment: Antibacterial activity against Acinetobacter baumannii AYE after 20 hrs in the presence of PMBN by broth microdilution method; assay type: functional; method in brief: as §3
[24] = system: Klebsiella pneumoniae; experiment: Antibacterial activity against Klebsiella pneumoniae M6 after 20 hrs by broth microdilution method; assay type: functional; settings: M6, 20 h; method in brief: as §3
[25] = Stabilization of FAM/TAMRA-labeled AT-rich DNA duplex (unknown origin) assessed as change in melting temperature at 1 uM by FRET-based assay; method in brief: as §6
[26] = system: Staphylococcus aureus; experiment: Bactericidal activity against methicillin-resistant Staphylococcus aureus EMRSA-15 assessed as time required to kill bacteria by >6 log10CFU/ml at 4 times MIC by Miles Misra dilution method; assay type: functional; method in brief: as §5
[27] = system: Acinetobacter baumannii; experiment: Antibacterial activity against Acinetobacter baumannii ATCC 17978 after 20 hrs in the presence of Pa-beta-N and magnesium ions by broth microdilution method; assay type: functional; settings: ATCC 17978, 20 h; method in brief: as §3
[28] = system: Klebsiella pneumoniae; experiment: Antibacterial activity against Klebsiella pneumoniae M6 after 20 hrs in the presence of PMBN by broth microdilution method; assay type: functional; settings: M6, 20 h; method in brief: as §3
[29] = system: Klebsiella pneumoniae; experiment: Ratio of MIC for Klebsiella pneumoniae NCTC 13368 in absence of PMBN to MIC for Klebsiella pneumoniae NCTC 13368 in presence of PMBN; assay type: functional; method in brief: as §4
[30] = system: Klebsiella pneumoniae; experiment: Ratio of MIC for Klebsiella pneumoniae NCTC 13368 in absence of Pa-beta-N to MIC for Klebsiella pneumoniae NCTC 13368 in presence of Pa-beta-N; assay type: functional; method in brief: as §2
[31] = system: Pseudomonas aeruginosa; experiment: Antibacterial activity against Pseudomonas aeruginosa NCTC 13437 after 20 hrs in the presence of PMBN by broth microdilution method; assay type: functional; settings: NCTC 13437, 20 h; method in brief: as §3
[32] = Cytotoxicity against human HeLa cells assessed as cell viability at 25 uM after 24 hrs by MTT assay; assay type: cell-based; settings: read-out: Activity
Method in brief: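 HeLa cells, 10000 per well, were grown at 37 °C in 5% CO2 and allowed to settle for 24 h. Compound was then added in triplicate for 24 h of continuous exposure. Viability was read by MTT colorimetry, with absorbance at 570 nm.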

[33] = system: Klebsiella pneumoniae; experiment: Ratio of MIC for Klebsiella pneumoniae M6 in absence of Pa-beta-N to MIC for Klebsiella pneumoniae M6 in presence of Pa-beta-N; assay type: functional; method in brief: as §2
[34] = system: Acinetobacter baumannii; experiment: Antibacterial activity against Acinetobacter baumannii AYE after 20 hrs by broth microdilution method; assay type: functional; method in brief: as §3
[35] = system: Pseudomonas aeruginosa; experiment: Ratio of MIC for Pseudomonas aeruginosa NCTC 13437 in absence of PMBN to MIC for Pseudomonas aeruginosa NCTC 13437 in presence of PMBN; assay type: functional; method in brief: as §4
[36] = system: Staphylococcus aureus; experiment: Antibacterial activity against methicillin-sensitive Staphylococcus aureus ATCC 9144 after 20 hrs by broth microdilution method; assay type: functional; settings: ATCC 9144, 20 h; method in brief: as §3
[37] = system: Acinetobacter baumannii; experiment: Antibacterial activity against Acinetobacter baumannii ATCC 17978 after 20 hrs by broth microdilution method; assay type: functional; settings: ATCC 17978, 20 h; method in brief: as §3
[38] = system: Klebsiella pneumoniae; experiment: Ratio of MIC for Klebsiella pneumoniae M6 in absence of PMBN to MIC for Klebsiella pneumoniae M6 in presence of PMBN; assay type: functional; method in brief: as §4
[39] = system: Staphylococcus aureus; experiment: Antibacterial activity against methicillin-resistant Staphylococcus aureus MRSA252 after 20 hrs by broth microdilution method; assay type: functional; settings: MRSA252, 20 h; method in brief: as §1
[40] = system: Klebsiella pneumoniae; experiment: Antibacterial activity against Klebsiella pneumoniae NCTC 13368 after 20 hrs in the presence of Pa-beta-N and magnesium ions by broth microdilution method; assay type: functional; settings: NCTC 13368, 20 h; method in brief: as §3
[41] = system: Acinetobacter baumannii; experiment: Ratio of MIC for Acinetobacter baumannii ATCC 17978 in absence of PMBN to MIC for Acinetobacter baumannii ATCC 17978 in presence of PMBN; assay type: functional; method in brief: as §4

Structure (SMILES): Cc1nc2ccc(C(=O)Nc3cccc(-c4ccc(-n5c(C)nc6cc(C(=O)NCCCN(C)C)ccc65)nc4)c3)cc2[nH]1
- MIC [1]: 0.25 µg/mL (≈ 0.426 µM)
- Ratio [2]: 2 - 4
- MIC [3]: > 32 µg/mL
- MIC [4]: 8 µg/mL
- Ratio [5]: 2
- MIC [6]: 0.5 µg/mL (≈ 0.852 µM)
- Time [7]: 2 h
- deltaTm [8]: 2.1 °C
- MIC [9]: > 32 µg/mL
- Ratio [10]: >16
- MIC [11]: 8 µg/mL
- MIC [12]: 0.5 µg/mL (≈ 0.852 µM)
- MIC [13]: > 32 µg/mL
- Ratio [14]: 2 - 4
- inhibition [15]: 65.2%
- MIC [16]: > 32 µg/mL
- MIC [17]: 16 to 32 µg/mL
- MIC [18]: 0.5 µg/mL (≈ 0.852 µM)
- MIC [19]: 8 µg/mL
- MIC [20]: 16 µg/mL
- Ratio [21]: 2 - 4
- MIC [22]: 4 µg/mL
- MIC [23]: 8 µg/mL
- MIC [24]: 32 µg/mL (≈ 54.5 µM)
- deltaTm [25]: 0.4 °C
- Time [26]: 2 h
- MIC [27]: 8 µg/mL
- MIC [28]: 8 µg/mL
- Ratio [29]: 4
- Ratio [30]: 2 - 4
- MIC [31]: 4 µg/mL
- viability at 24 h, 25 µM [32]: > 98%
- Ratio [33]: >=4
- MIC [34]: 16 µg/mL (≈ 27.3 µM)
- Ratio [35]: >16
- MIC [36]: 0.25 µg/mL (≈ 0.426 µM)
- MIC [37]: 16 µg/mL (≈ 27.3 µM)
- Ratio [38]: 4
- MIC [39]: 2 µg/mL (≈ 3.41 µM)
- MIC [40]: 32 µg/mL
- Ratio [41]: 2

Structure (SMILES): CC1(C)S[C@@H]2[C@H](NC(=O)[C@H](N)c3ccc(O)cc3)C(=O)N2[C@H]1C(=O)O [AMOXICILLIN]
- MIC [1]: 0.5 µg/mL (≈ 1.37 µM)
- MIC [6]: 128 µg/mL (≈ 350 µM)
- MIC [12]: 0.5 µg/mL (≈ 1.37 µM)
- MIC [18]: 16 µg/mL (≈ 43.8 µM)
- MIC [36]: 1 µg/mL (≈ 2.74 µM)
- MIC [39]: > 128 µg/mL
